Here are results for 48 sequences from the EternaBench riboswitch data.

The data set concerns MS2 coat protein. The data set is described as follows: apparent Kd, MS2 coat protein; higher = weaker binding; RNA-MaP array; FMN 200 µM where present. The method in brief: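 Binding was read on Illumina sequencing-chip clusters where stalled E. coli RNA polymerase had transcribed each design. A titration of SNAP-549-labelled MS2 coat protein began at 0.7 or 1.5 nM and doubled to 3 µM, once without ligand and once with constant ligand, in 100 mM Tris-HCl pH 7.5, 80 mM KCl, 4 mM MgCl2, BSA, DTT, yeast tRNA and Tween-20. The apparent Kd is the median of filtered per-cluster binding-curve fits, based on green signal normalised to red-channel RNA signal and control-cluster median Fmax.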

The mark [1] stands for this setting: designed as: OFF switch for flavin mononucleotide, no ligand.
The mark [2] stands for this setting: ligand present: flavin mononucleotide, designed as: OFF switch for flavin mononucleotide.
Where [3] appears, read: designed as: ON switch for flavin mononucleotide, no ligand.
The mark [4] stands for this setting: ligand present: flavin mononucleotide, designed as: ON switch for flavin mononucleotide.

In the case of “ACGUGUUAUACAGGAUAUGUUUAGGUACAAUCAUCCAGCUAUUAAUUUAUUACAGAAGGGUAAACAUGAGGAUCACCCAUGUCA”, the “apparent Kd” value runs as follows: under setting [1], 26 nM; under setting [2], 15.9 nM.

For the sequence “AGAAACUACGAGAAGGACAUAUGACCAAGACUAAACAUGAGGAUCACCCAUGUAGGAUAUCGUAGUUUCAGGAUCGUGAGAUCA”, the “apparent Kd” value came out at 5.81 nM under setting [1] and 12.2 nM under setting [2].

On to “UAAUAAUAAUAAUAGCAGUAUUACAUGAGGAUCACCCAUGUAUAGGAUAUCGUCAGGAAUACUGUCGAGAAGGAUACAAACUGC”, for which the “apparent Kd” value reads like this: under setting [1], 20.7 nM; under setting [2], 28.7 nM.

As to “UAUUAGCUAGGAUAUACAUGAGGAUCACCCAUGUCACGGGUCCACUCGUCCUAUGCGUGUAGAAGGAGCGACCC”, the “apparent Kd” value is, setting by setting: under setting [1], 20.6 nM; under setting [2], 22.4 nM.

Consider “AAAUUCUGAGGAUAUCGAUGUUUGUACAUGAGGAUCACCCAUGUCCUUUUUAUUUAAUCCCGAGAAGGCAGUGUAU”, for which the “apparent Kd” value reads like this: under setting [1], 29 nM; under setting [2], 25.8 nM.

Turning to “CGCUAAGAGAACGAUACGAGAAGACAUGAGGAUCACCCAUGUAGAAGGACAACGGAAUAAACGUUGUAGGAUAUACACUUAGCG”, the “apparent Kd” value under setting [1] is 15 nM and the “apparent Kd” value under setting [2] worked out at 20.6 nM.

As for “GACAGCGACACAGGAUAUGUCAAUUUUACAUGAGGAUCACCCAUGUCCGAAGCAGAAGGGUGAUCGCACGCACACUAAGCCAUG”, the “apparent Kd” value was determined as 86.5 nM under setting [3] and 98.3 nM under setting [4].

For “ACAUGAGGAUCACCCAUGUUCGUUGAAGAAGGUACCAUUUACUUUAGUAGUAUUAAUUUAUUUGGUAAGGAUAUUCUCAUAAUU”, the “apparent Kd” value under setting [3] worked out at 15.9 nM and the “apparent Kd” value under setting [4] is 7.75 nM.

Turning to “UGGUCCCAGCGUUUGCUGGCCGCUCCAGAAGGCGAUCCAACAUGAGGAUCACCCAUGUCACCGAUCGAGGAUAUGGUUAAGGAU”, the “apparent Kd” value reads like this: under setting [3], 242 nM; under setting [4], 25.4 nM.

Regarding “UCCUUUAAUACAGGAUAUGUUAUUAUACAGUUGUUUGCUUAUUACUUUAUAACAGAAGGGUAGAACAUGAGGAUCACCCAUGUA”, the “apparent Kd” value under setting [3] was 76 nM and the “apparent Kd” value under setting [4] was found to be 50 nM.

Take “AAACAAGAAGGAUAUACAUUAUCGGAUCUUCCGGCAAUGCCACAUGAGGAUCACCCAUGUAGAAGGUCUAAAUU”: the “apparent Kd” value was found to be 12.3 nM under setting [1] and 18.9 nM under setting [2].

For the sequence “AAAUUUUGUCAAGGAUAUGUAUAAAAGAGAAGAAAACAUGAGGAUCACCCAUGUAUAUGGUGGGAACAGAAGGUGAAUAAGUAA”, the “apparent Kd” value worked out at 164 nM under setting [1] and 154 nM under setting [2].

Regarding “UGUCGGAGCAGAGGAUAUUACAUGAGGAUCACCCAUGUAUGAACCAAUAGCUGGAAACAUCAAUGUAAGAAGGCUGCUCCGACA”, the “apparent Kd” value under setting [1] came to 10.2 nM and the “apparent Kd” value under setting [2] stood at 72.5 nM.

As for “AAGUUUGUACGAGGAUAUCAGUUGUUUCUAAAUUCAACAUGAGGAUCACCCAUGUAGCAAUGGAGUGAGAAGGCGUGUGGGCAA”, the “apparent Kd” value is, setting by setting: under setting [3], 457 nM; under setting [4], 240 nM.

As for “UUAGCAUACCGAGGAUAUUCAUAUAAUAAAUAAACAUGAGGAUCACCCAUGUGGCGAAAGCCUAGGGAGAAGGCGGAAUGCUAG”, the “apparent Kd” value runs as follows: under setting [3], 171 nM; under setting [4], 27.2 nM.

As for “GUGACGAAUGUAGGAUAUGCUGAGGAAUACUCAGCAGAAGGACAUGAGGAUCACCCAUGUACUAUGAGUGAAUAAUAACGUCAC”, the “apparent Kd” value reads like this: under setting [1], 77.4 nM; under setting [2], 881 nM.

As to “GAGCUGUGAGGAUAUACAUGAGGAUCACCCAUGUUAAGGAAGUGGUGUAUAUUUUAGUGUAGAAGGCACUUAUU”, the “apparent Kd” value was 121 nM under setting [1] and 439 nM under setting [2].

On to “UGGUACUAGGGAGGAUAUGGGAAGAUACAUGAGGAUCACCCAUGUUUAAGAAUGCCGAGAGGCAACUAGAAGGCCGUAGUACCU”, for which the “apparent Kd” value worked out at 466 nM under setting [3] and 20.3 nM under setting [4].

Turning to “GCUCUUGUCAAGAAGGGCUCGCGGUACGCUGCAGCAGGAUAUUGACAUGAGGAUCACCCAUGUCGACCGGAACAUCUUUGAGGG”, the “apparent Kd” value worked out at 13.3 nM under setting [1] and 134 nM under setting [2].

As to “AAGAAGUAAGGAUAUGGCCGGGUCCCUGGGUUUGGACCCGGCUAGAAGGUACAUGAGGAUCACCCAUGUAAGAA”, the “apparent Kd” value turned out to be 14.7 nM under setting [1] and 15.4 nM under setting [2].

With “UUUUAACAUGAGGAUCACCCAUGUCGUUCAAAUCAAGGAUAUCAGACGUGUACACACGCCUGAGAAGGUGAAGCUC”, the “apparent Kd” value is, setting by setting: under setting [3], 51.1 nM; under setting [4], 132 nM.

As to “GCCUAUUCGUGCAGUUAAGGAGCUCAGGAUAUCGCAAUAACAUGAGGAUCACCCAUGUCCGAAUACGAGAAGGGAGGUCCGACG”, the “apparent Kd” value reads like this: under setting [3], 140 nM; under setting [4], 13.9 nM.

With “AAGUAGGCAGGAUAUACAUGAGGAUCACCCAUGUGCCCAUGAAAGGUACUUUCGAAAGGUAGAAGGGCCUACAA”, the “apparent Kd” value under setting [1] was found to be 16.5 nM and the “apparent Kd” value under setting [2] worked out at 35.6 nM.

Turning to “UGAUCGAGAGAUCUUAGAUUCUGGUAGGAUAUACAUUUAAAACGCUUUACAUGAGGAUCACCCAUGUAGAAGGACUAGAGUCUA”, the “apparent Kd” value is 6.68 nM under setting [1] and 7.5 nM under setting [2].

Turning to “GCAUGCAAGUAGAAGGACGGAUAUUUUGAAAACGUAGGAUAUACAGAAUCAUAUCCACAAGGUUACAUGAGGAUCACCCAUGUA”, the “apparent Kd” value under setting [1] is 8.19 nM and the “apparent Kd” value under setting [2] is 8.08 nM.

As to “GUGUAGAGAGGAUAUACAUGAGGAUCACCCAUGUGAAUAAGAUAGAAUAAGAUAAAGUGUAGAAGGUUUAGUGU”, the “apparent Kd” value under setting [1] came out at 43 nM and the “apparent Kd” value under setting [2] was found to be 34.2 nM.

Consider “GGAAGACAAAGUCUUCCUAUUCGAACAUGAGGAUCACCCAUGUAGGAUAUGCUACUCAAAGAGUAGCAGAAGGACAUGUGCUUU”, for which the “apparent Kd” value is, setting by setting: under setting [1], 34.8 nM; under setting [2], 160 nM.

With “UUGUUCUGAGGAUAUACAUGAGGAUCACCCAUGUGUUUCAGCUAGGAGACUAGCGAAUGUAGAAGGCUGUUCUC”, the “apparent Kd” value reads like this: under setting [1], 15.4 nM; under setting [2], 15.8 nM.

On to “CAUUAACAUGAGGAUCACCCAUGUGAGGAUAUGAUAUUACUUGGACAGCUGUGGUCAAUCAGAAGGCACAUCUU”, for which the “apparent Kd” value runs as follows: under setting [1], 27.8 nM; under setting [2], 32.9 nM.

“UAGAAGUCAGGAUAUCCUGCUCGUCACUUGCGUGAUGAGUAGGAGAAGGGACAUGAGGAUCACCCAUGUAAAGA”: the “apparent Kd” value by setting is: under setting [1], 53.8 nM; under setting [2], 53.4 nM.

On to “AAUAGGCUCGCGCAGGAUAUGGAUCAUUCCACAUGAGGAUCACCCAUGUUAAGGAGCCCUUGCAUCCAGAAGGGUGUUGGUCUUU”, for which the “apparent Kd” value stood at 35.7 nM under setting [3] and 13.1 nM under setting [4].

“UGUCGGAGCAGAGGAUAUUACAUGAGGAUCACCCAUGUAUGAACCACUAGCUGGAAACAGCAAUGUAAGAAGGCUGCUCCGACA”: the “apparent Kd” value runs as follows: under setting [1], 7.43 nM; under setting [2], 51.8 nM.

“UGGUACUAGGGAGGAUAUGGGAAGAUACAUGAGGAUCACCCAUGUUUAAGAAUGCCGAGAGGCAGCUAGAAGGCCCUAGUACCU”: the “apparent Kd” value turned out to be 675 nM under setting [3] and 24.7 nM under setting [4].

As for “UUACUACAUGAGGAUCACCCAUGUCAGGAUAUUGUUUAUACCUUGGAAUACGUGUCAACAAGAAGGGACUAUAU”, the “apparent Kd” value came to 22.9 nM under setting [1] and 23.4 nM under setting [2].

“CGUAACUGCAUAGGAUAUUGAUACAUGAGGAUCACCCAUGUUUUUCGGAUUAGAUAUAUACUAAGCAAGAAGGAUGGAGUUACG”: the “apparent Kd” value under setting [3] was found to be 7.83 nM and the “apparent Kd” value under setting [4] was 5.26 nM.

As for “GCCUUAUCCGUCAGGAUAUACAUUUUUUAGUUGUUGUAGAAGGGACAUGAGGAUCACCCAUGUACAUUACAUUG”, the “apparent Kd” value is 21.1 nM under setting [1] and 21.8 nM under setting [2].

Turning to “UGUAUACAUGAGGAUCACCCAUGUCAACGUAGUCGAGGAUAUGGGCAGCCGUGAGGCGUACCAGAAGGCGAAGAGG”, the “apparent Kd” value by setting is: under setting [3], 86.5 nM; under setting [4], 19.4 nM.

With “GGUCCAUCAUGAGGAUAUGGCACCUUAUUGGUGCCAGAAGGCAUGUCUCUUGACAUGAGGAUCACCCAUGUAAUAAAUUGGACC”, the “apparent Kd” value was 915 nM under setting [3] and 125 nM under setting [4].

For “UGUGUCAUCGAGAAGGCCUCAACAUGAGGAUCACCCAUGUUGUAAUAUGGGAGGAUAUCGAUGAUACAGCUACGUUUCGUAGCA”, the “apparent Kd” value amounted to 19 nM under setting [3] and 6.11 nM under setting [4].

Turning to “AUACAUGAGGAUCACCCAUGUCAGCGGCAGUGCUGCAGAUCAAGAAGGGAUCCCGUGGGCCGGGAUCAGGAUAUUGAUCCUGCA”, the “apparent Kd” value was found to be 105 nM under setting [3] and 18.6 nM under setting [4].

Regarding “ACAUAGUAAGGAUAUGCUGCUCGUCACUUGCGUGAUGAGUAGCAGAAGGUACAUGAGGAUCACCCAUGUAAAGA”, the “apparent Kd” value was determined as 30.1 nM under setting [1] and 20.3 nM under setting [2].

For “UCGCUGCGAGGAUAUACAUGAGGAUCACCCAUGUACGGGUCCGGGUUUUCGUCCAUUAGUAGAAGGCGCAGUGA”, the “apparent Kd” value was found to be 156 nM under setting [1] and 60.6 nM under setting [2].

With “UUAUUAUGUGUAGGAUAUGCAUAUUCUUAUUAUGCAGAAGGACAUGAGGAUCACCCAUGUAUAUUAUUAUUAUAUAUUAUAUAU”, the “apparent Kd” value under setting [1] is 14.6 nM and the “apparent Kd” value under setting [2] came out at 13.1 nM.

As to “UUUUAACAUGAGGAUCACCCAUGUGAGGAUAUCGAAAUUUAUAUUAAUAUUAUUUAUACGAGAAGGCACAUUUU”, the “apparent Kd” value by setting is: under setting [1], 63.2 nM; under setting [2], 73.4 nM.

“AAUCGGGAGCAGAAGGCAUGUCAUAAAACAUGAGGAUCACCCAUGUAGUUAAGGCGAAAGCCGCAUGAGGAUAUGCUCCCGUAA”: the “apparent Kd” value is 5.61 nM under setting [3] and 4.69 nM under setting [4].

Turning to “UUUACUUACGAAGGAUAUGGUUACAUGAGGAUCACCCAUGUAUGUAUAUUGAUCUAGUAUUUUAACCAGAAGGUCGUGAUUUUU”, the “apparent Kd” value by setting is: under setting [1], 34.4 nM; under setting [2], 46.6 nM.

For “AUUUUUAAGGUAGGAUAUAGUAUGAUGGUUUAAUUAGAAGGAUCUCACAUGAGGAUCACCCAUGUAAUAGGAUUACCCAUGUAU”, the “apparent Kd” value was 53.7 nM under setting [1] and 33.3 nM under setting [2].

Turning to “UUGGACGUCGUAGGAUAUGUAGGAUAUUCCUACAUGAGGAUCACCCAUGUAGACAUGGAAGAAGGACAGAAGGACGAUGUCCAU”, the “apparent Kd” value runs as follows: under setting [3], 25.9 nM; under setting [4], 4.79 nM.

The apparent Kd is the concentration giving half-maximal binding under the conditions of the assay.
